Type in all cases: tissue-based
The species entered for assay [1] is Rattus norvegicus. The experiment in a line: Stimulation [3H]muscimol binding to GABA binding site of GABA-A receptor in Sprague-Dawley rat cerebellum at 20 nM by liquid scintillation spectrophotometry. The procedure, abridged: (§1)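 Rat cerebellar P2 membranes (male, 200–250 g) in 50 mM Tris–acetate pH 7.4, about 1 mg/mL protein. Incubated with 10 nM [3H]muscimol and steroids at 20–1000 nM for 60 min at 4 °C. Steroid DMSO stocks were diluted 1:1000 in buffer. 10 µM GABA defined non-specific binding. Vacuum filtration over glass-fibre filters, scintillation counting. Four experiments in duplicate, averaged.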

Assay [2] is filed under the species Rattus norvegicus. The experiment in a line: Stimulation [3H]flunitrazepam binding to benzodiazepine binding site of GABA-A receptor in Sprague-Dawley rat cerebellum by liquid scintillation spectrophotometry. In short, it runs like this: (§2)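 Male rat (200–250 g) cerebellar P2 membranes, washed and resuspended in 50 mM Tris–HCl pH 7.1 (~1 mg/mL protein). Incubated with 1 nM [3H]flunitrazepam and steroids at 10–800 nM for 90 min at 4 °C. Steroids were in DMSO, diluted 1:1000 in buffer just before use. 1 µM diazepam defined non-specific binding. Filtered, then scintillation counting. Mean of four experiments in duplicate.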

The species entered for assay [3] is Rattus norvegicus. The experiment in a line: Stimulation [3H]flunitrazepam binding to benzodiazepine binding site of GABA-A receptor in Sprague-Dawley rat cerebellum at 25 nM by liquid scintillation spectrophotometry. The procedure, abridged:
as §2

The species entered for assay [4] is Rattus norvegicus. The experiment in a line: Stimulation [3H]muscimol binding to GABA binding site of GABA-A receptor in Sprague-Dawley rat cerebellum at 1000 nM by liquid scintillation spectrophotometry. The procedure, abridged: as §1
For assay [5], the species on record is Rattus norvegicus. The experiment in a line: Stimulation [3H]flunitrazepam binding to benzodiazepine binding site of GABA-A receptor in Sprague-Dawley rat cerebellum at 100 nM by liquid scintillation spectrophotometry. The procedure, abridged:
as §2

Assay [6] is filed under the species Rattus norvegicus. The experiment in a line: Stimulation [3H]flunitrazepam binding to benzodiazepine binding site of GABA-A receptor in Sprague-Dawley rat cerebellum at 800 nM by liquid scintillation spectrophotometry. The procedure, abridged: as §2
The species entered for assay [7] is Rattus norvegicus. The experiment in a line: Stimulation [3H]flunitrazepam binding to benzodiazepine binding site of GABA-A receptor in Sprague-Dawley rat cerebellum at 50 nM by liquid scintillation spectrophotometry. The procedure, abridged: as §2
The species named for assay [8] is Rattus norvegicus. The experiment in a line: Stimulation [3H]muscimol binding to GABA binding site of GABA-A receptor in Sprague-Dawley rat cerebellum at 800 nM by liquid scintillation spectrophotometry. In short, it runs like this:
as §1

The species entered for assay [9] is Rattus norvegicus. The experiment in a line: Stimulation [3H]flunitrazepam binding to benzodiazepine binding site of GABA-A receptor in Sprague-Dawley rat cerebellum at 10 nM by liquid scintillation spectrophotometry. In short, it runs like this:
as §2

The species named for assay [10] is Rattus norvegicus. The experiment in a line: Stimulation [3H]flunitrazepam binding to benzodiazepine binding site of GABA-A receptor in Sprague-Dawley rat cerebellum at 500 nM by liquid scintillation spectrophotometry. In short, it runs like this:
as §2

The species named for assay [11] is Rattus norvegicus. The experiment in a line: Stimulation [3H]muscimol binding to GABA binding site of GABA-A receptor in Sprague-Dawley rat cerebellum at 400 nM by liquid scintillation spectrophotometry. In short, it runs like this: as §1
For assay [12], the species on record is Rattus norvegicus. The experiment in a line: Stimulation [3H]muscimol binding to GABA binding site of GABA-A receptor in Sprague-Dawley rat cerebellum at 200 nM by liquid scintillation spectrophotometry. The procedure, abridged: as §1
The species entered for assay [13] is Rattus norvegicus. The experiment in a line: Stimulation [3H]muscimol binding to GABA binding site of GABA-A receptor in Sprague-Dawley rat cerebellum by liquid scintillation spectrophotometry. The procedure, abridged: as §1
The species named for assay [14] is Rattus norvegicus. The experiment in a line: Stimulation [3H]muscimol binding to GABA binding site of GABA-A receptor in Sprague-Dawley rat cerebellum at 50 nM by liquid scintillation spectrophotometry. In short, it runs like this:
as §1

Assay [15] is filed under the species Rattus norvegicus. The experiment in a line: Stimulation [3H]muscimol binding to GABA binding site of GABA-A receptor in Sprague-Dawley rat cerebellum at 100 nM by liquid scintillation spectrophotometry. The procedure, abridged: as §1
Assay [16] is filed under the species Rattus norvegicus. The experiment in a line: Stimulation [3H]flunitrazepam binding to benzodiazepine binding site of GABA-A receptor in Sprague-Dawley rat cerebellum at 250 nM by liquid scintillation spectrophotometry. The procedure, abridged: as §2

For orientation: EC50 means the midpoint of the concentration-response curve.

With `CC(=O)[C@H]1CC[C@H]2[C@@H]3CC[C@H]4C[C@H](O)[C@@H]5C[C@]4(COS(=O)(=O)N5)[C@H]3CC[C@]12C`, the Activity in the assay listed under Rattus norvegicus [1] is 100%; in the assay filed under Rattus norvegicus [3], 113%; in the assay listed under Rattus norvegicus [4] it was 176%; in the assay listed under Rattus norvegicus [5], 122%; in the assay listed under Rattus norvegicus [6] it was 170%; in the assay listed under Rattus norvegicus [7], 122%. Moreover, the Activity was determined as 170% in the assay filed under Rattus norvegicus [8]; 104% in the assay filed under Rattus norvegicus [9]; 126% in the assay filed under Rattus norvegicus [10]; 118% in the assay listed under Rattus norvegicus [11]; 106% in the assay filed under Rattus norvegicus [12]; 105% in the assay listed under Rattus norvegicus [14]. Further, the Activity in the assay listed under Rattus norvegicus [15] came to 108%; in the assay filed under Rattus norvegicus [16] it was 126%. The EC50 was found to be 0.063 µM in the assay listed under Rattus norvegicus [2] and 0.542 µM in the assay listed under Rattus norvegicus [13].
With `CC(=O)[C@H]1CC[C@H]2[C@@H]3CC[C@H]4C[C@H](O)[C@@H]5C[C@]4(COS(=O)(=O)N5Cc4ccccc4)[C@H]3CC[C@]12C`, the Activity in the assay filed under Rattus norvegicus [1] worked out at 119%; in the assay listed under Rattus norvegicus [3], 113%; in the assay listed under Rattus norvegicus [4], 141%; in the assay listed under Rattus norvegicus [5], 117%; in the assay listed under Rattus norvegicus [6], 134%; in the assay filed under Rattus norvegicus [7], 118%. Also, the Activity in the assay listed under Rattus norvegicus [8] amounted to 124%; in the assay listed under Rattus norvegicus [9], 108%; in the assay listed under Rattus norvegicus [10], 125%; in the assay filed under Rattus norvegicus [11] it was 124%; in the assay filed under Rattus norvegicus [12] it was 117%; in the assay listed under Rattus norvegicus [14] it was 121%. For the same molecule, the Activity came out at 121% in the assay listed under Rattus norvegicus [15] and 122% in the assay filed under Rattus norvegicus [16]. Moreover, the results for the EC50 in the assay filed under Rattus norvegicus [2] and in the assay listed under Rattus norvegicus [13] were 0.081 µM and 1.89 µM, respectively.
For the molecule `CC(=O)[C@H]1CC[C@H]2[C@@H]3CC[C@H]4C[C@H](O)CC[C@]4(C)[C@H]3CC[C@]12C`, the Activity in the assay filed under Rattus norvegicus [1] came out at 95%; in the assay filed under Rattus norvegicus [3], 93%; in the assay filed under Rattus norvegicus [4] it was 173%; in the assay filed under Rattus norvegicus [5], 97%; in the assay filed under Rattus norvegicus [6] it was 140%; in the assay listed under Rattus norvegicus [7], 92%. Further, the Activity in the assay filed under Rattus norvegicus [8] turned out to be 165%; in the assay filed under Rattus norvegicus [9] it was 93%; in the assay filed under Rattus norvegicus [10], 132%; in the assay listed under Rattus norvegicus [11], 116%; in the assay filed under Rattus norvegicus [12], 106%; in the assay filed under Rattus norvegicus [14], 100%. The Activity in the assay listed under Rattus norvegicus [15] is 108%; in the assay listed under Rattus norvegicus [16], 122%. Further, the EC50 in the assay filed under Rattus norvegicus [2] stood at 0.265 µM; in the assay filed under Rattus norvegicus [13], 0.658 µM.
As to `CC(=O)[C@H]1CC[C@H]2[C@@H]3CC[C@H]4C[C@H](F)[C@@H]5C[C@]4(COS(=O)(=O)N5)[C@H]3CC[C@]12C`, the Activity in the assay listed under Rattus norvegicus [6] amounted to 98%; in the assay filed under Rattus norvegicus [8] it was 96%.

The record behind these values is ChEMBL document CHEMBL1152575, “Synthesis and GABA(A) receptor activity of 2,19-sulfamoyl analogues of allopregnanolone” (Bioorg Med Chem, 2009).
